The record followed here is publication PMC12597218 (Chemmedchem, 2025).

Converted amounts (≈) assume the structure as drawn. A value given as a limit tells only on which side of the number the result lay.

Series [1] has as its system Nrf2 (ARE stimulation) in HEK293‐ARE‐Luc reporter cell line. Kind of series: Intracellular Nrf2 activation assay. The format is cell-based. Conditions: 24 h; for Nrf2 activity, fold change in luminescence intensity compared with the control group: test sample 10 μM, n = 3; for Intracellular Nrf2 activating effect at lower concentration (dose‐dependency): 5 μM. Put shortly: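 HEK293‐ARE‐Luc (NRF2/ARE luciferase stable line) cells (2.0 × 10⁴/well) were grown 24 h, then given test compound in DMSO (1, 2.5, 5 or 10 μM) for 24 h. One‐step luciferase reagent was added for 15 min at room temperature and luminescence read. Activation is expressed as the luminescence ratio to vehicle control, n = 3. tBHQ served as reference.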

The nature of series [2]: Parallel artificial membrane permeability assay. The format is in vitro ADME. To be noted: PAMPA. Background: PAMPA measures passive passage across an artificial lipid membrane.
The target of series [3] is Keap1‐DC domain and the ETGE‐motif fragment peptide of Nrf2 (Homo sapiens, UniProt Q14145). As to the kind of experiment: Fluorescence polarization. Type of series: binding. An outline of the steps:
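Fluorescence polarization read-out, using a commercial Keap1–Nrf2 inhibitor screening kit run according to the manufacturer's protocol with slight modifications.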
In general terms: Polarisation of emitted light reports the rotation of a fluorescent probe.

Series [4] can be described thus: Metabolic stability in human liver microsomes. The format is in vitro ADME. Conditions: pH 7.4. Put shortly: (§1)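 Test compound (1 μM) with human or mouse liver microsomes (0.2 mg mL⁻¹), 1 mM EDTA and 0.1 M phosphate (pH 7.4) was preincubated 5 min. Reaction was started with 1 mM NADPH (final) and run 30 min at 37 °C. Samples were quenched in acetonitrile with methyltestosterone internal standard, and parent loss versus time zero was measured by LC–MS/MS. CLint was scaled using 48.8/45.4 mg protein per g liver and 25.7/87.5 g liver per kg (human/mouse). Two technical replicates.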
For orientation: Microsomes from liver hold many membrane-bound enzymes, among them those of drug oxidation.

A further series can be described thus: Solubility in PBS. The format is physicochemical. Conditions: 37 °C, pH 7.4, aqueous buffer, kinetic from dmso stock. Put shortly: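 A 10 mM DMSO stock of test compound was diluted into PBS and rotated at 1,000 rpm, 37 °C, for 4 h. The solution was filtered through a 0.45 μm PVDF membrane by centrifugation. […] Two technical replicates.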
The next series concerns HO‐1 and NQO1 mRNA. Kind of series: Nrf2 target gene mRNA expression in RAW264.7 cells. The format is cell-based, Murine. Conditions: 8 h. Put shortly: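 RAW264.7 murine macrophage‐like cells (DMEM, 10% FBS, 37 °C, 5% CO₂) were treated with test compound for 8 h. HO‐1 and NQO1 mRNA were then measured by quantitative real‐time RT‐PCR with gene‐specific primers, with GAPDH primers also listed. Experiments were independent, at least three times. Mean ± SD.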

The test system of a further series is HEK293‐ARE‐Luc cells. Kind of series: Cytotoxicity. Conditions: concentrations up to 50 μM. The format is cell-based. Put shortly: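 HEK293‐ARE‐Luc cells (5.0 × 10⁴/well; DMEM, 10% FBS, 37 °C, 5% CO₂) were grown 24 h, then exposed to test compound added in DMSO for 24 h. CCK‐8 (WST‐8) reagent was added for 4 h and absorbance read at 420 nm. Cell viability was calculated, n = 3.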

Series [5] is described as follows: Metabolic stability in mouse liver microsomes. The format is in vitro ADME. To be noted: pH 7.4. An outline of the steps: as §1
A further series in a line: Protein binding ratio. The format is in vitro ADME. To be noted: bovine, 10% FBS (fetal bovine serum), pH 7.4. Put shortly:
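Test compound (1 μM) in 10% FBS (150 μL) was dialysed against 150 μL of 0.1 M phosphate buffer (pH 7.4) across a 12–14 kDa MWCO membrane, 37 °C, 6 h, 80 rpm. Buffer and serum samples were matrix‐matched, precipitated with acetonitrile/IS, and analysed by LC‐MS/MS. fu = C_buffer/C_plasma. Two technical replicates.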

Series [6] relates to LPS‐stimulated RAW264.7 cells. Kind of series: Anti‐inflammatory effect in LPS‐stimulated RAW264.7 cells. The format is cell-based, Murine. Conditions: RAW264.7, pretreated 8 h. Put shortly: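 For NO, RAW264.7 cells (5 × 10⁵ cells/500 μL; DMEM, 10% FBS, 37 °C, 5% CO₂) were treated with test compound, given LPS (1 μg mL⁻¹) after 8 h, and incubated 16 h at 37 °C. Supernatant was mixed with Griess reagent and absorbance read at 540 nm. NO was quantified against a NaNO₂ standard. Mean ± SD.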

[7] abbreviates: LPS 1 μg mL^−1, ELISA and RT‐PCR.

Chain of Keap1‐DC domain and the ETGE‐motif fragment peptide of Nrf2 (Q14145 2-624 limits assumed): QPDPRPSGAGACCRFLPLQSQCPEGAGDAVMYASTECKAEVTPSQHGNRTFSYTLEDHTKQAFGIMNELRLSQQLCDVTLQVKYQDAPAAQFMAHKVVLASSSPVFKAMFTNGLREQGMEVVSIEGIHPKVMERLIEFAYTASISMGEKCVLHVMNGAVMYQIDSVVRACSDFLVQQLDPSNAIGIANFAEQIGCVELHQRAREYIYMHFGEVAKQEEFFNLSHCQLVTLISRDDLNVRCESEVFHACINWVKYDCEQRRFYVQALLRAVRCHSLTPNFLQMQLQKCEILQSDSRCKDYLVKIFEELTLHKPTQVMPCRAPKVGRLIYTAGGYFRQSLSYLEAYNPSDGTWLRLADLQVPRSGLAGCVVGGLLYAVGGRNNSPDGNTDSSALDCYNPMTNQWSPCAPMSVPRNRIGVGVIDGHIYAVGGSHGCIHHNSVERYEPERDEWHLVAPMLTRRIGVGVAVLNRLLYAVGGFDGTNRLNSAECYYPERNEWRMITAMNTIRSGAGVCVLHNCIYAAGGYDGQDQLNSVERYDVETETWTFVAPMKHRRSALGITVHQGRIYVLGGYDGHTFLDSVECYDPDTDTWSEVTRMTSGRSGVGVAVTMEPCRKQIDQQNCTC

As to `CCOc1ccc(S(=O)(=O)Nc2cc(CC(=O)Nc3ccccc3)c(NS(=O)(=O)c3ccc(OCC)cc3)c3ccccc23)cc1` [Compound 5h, 2‐(1,4‐Bis((4‐ethoxyphenyl)sulfonamido)naphthalen‐2‐yl)‐N‐phenylacetamide], the “Nrf2 activity, fold change in luminescence intensity compared with the control group” value (“Nrf2 activity, fold change” below) in [1] is given as “no effect on Nrf2 activity”.

For `Cc1cc(=O)n(-c2ccccc2)n1C` [antipyrine], the Papp (in general, the rate of passage across a membrane or cell layer, normalised by area and donor concentration) at 4 h in series [2] amounted to 23.1 ×10⁻⁶ cm/s.

Regarding `CC(C)(C)c1cc(O)ccc1O` [tBHQ, tert‐butylhydroquinone, reference compound], the “Nrf2 activity, fold change” value in series [1] was “approximately tenfold”.

As for `CCOc1ccc(S(=O)(=O)Nc2cc(CC(=O)N3CCCCC3)c(NS(=O)(=O)c3ccc(OCC)cc3)c3ccccc23)cc1` [Compound 5j, N,N′‐(2‐(2‐Oxo‐2‐(piperidin‐1‐yl)ethyl)naphthalene‐1,4‐diyl)bis(4‐ethoxybenzenesulfonamide)], 2430 ± 170 nM corresponded to half-maximal inhibition in series [3] (IC50). Further, in series [1], the “Intracellular Nrf2 activating effect at lower concentration (dose‐dependency)” value was “notable activity” and the “Nrf2 activity, fold change” value is reported as “notable Nrf2 activation effects”.

Take `COCCc1ccc(OCC(O)CNC(C)C)cc1` (stereo not shown) [metoprolol]: in series [2], the Papp at 4 h was 1.85 ×10⁻⁶ cm/s.

For the compound `CCOc1ccc(S(=O)(=O)Nc2cc(CC(=O)N3CCCC3)c(NS(=O)(=O)c3ccc(OCC)cc3)c3ccccc23)cc1` [Compound 5i, N,N′‐(2‐(2‐Oxo‐2‐(pyrrolidin‐1‐yl)ethyl)naphthalene‐1,4‐diyl)bis(4‐ethoxybenzenesulfonamide)], in series [2], the Papp at 4 h stood at 3.06 ×10⁻⁶ cm/s. The CLint scaled (in general, the rate of metabolic loss divided by the concentration) at 1 μM in [4] was 546 mL/min/kg. Further, the IC50 (in general, the concentration needed to halve the response being measured) in series [3] turned out to be 1070 ± 40 nM. In addition, the “Intracellular Nrf2 activating effect at lower concentration (dose‐dependency)” value in series [1] was “notable activity”. Besides, in the series “Solubility in PBS”, the solubility (commonly the dissolved amount per volume that the medium holds) at 4 h was 2.65 µM (≈ 1.69 µg/mL). For the same compound, the “NQO1 mRNA expression, increase” value with HO‐1 and NQO1 mRNA (12.5 µM and higher concentrations) was “approximately 50 fold”. The “HO‐1 mRNA expression” value in the series with HO‐1 and NQO1 mRNA (12.5 μM) is listed as “significantly upregulated”. Further, in the series with HO‐1 and NQO1 mRNA (concentrations above 12.5 μM), the “HO‐1 mRNA expression at higher concentrations” value was “downregulated the gene relative to the peak expression”. The “Cytotoxicity (WST‐8 assay)” value in the series with HEK293‐ARE‐Luc cells is recorded as “did not exhibit cytotoxicity”. In [5], this compound gave a CLint scaled at 1 μM of 2290 mL/min/kg. The fraction unbound (usually the share of the substance not bound to proteins or other matrix) at 6 h, 1 μM in “Protein binding ratio” was less than 0.0342. Moreover, in series [6] (setting [7]), the CCL2 expression entry is given as “dose‐dependent reduction” and the “TNF‐α expression” value is “dose‐dependent reduction”. In addition, the “Nitric oxide (NO) level” value in series [6] (LPS 1 μg mL^−1, Griess reagent) is reported as “dose‐dependent reduction”. In addition, the iNOS expression result in [6] (LPS 1 μg mL^−1, RT‐PCR) is given as “dose‐dependent reduction”.
